Screening data as filed in PubChem BioAssay.
NR2E3 ag-1 – human photoreceptor-specific nuclear receptor agonism; Q9Y5X4; inhibition of corepressor binding, % at 3.98 µM; CHO-S Gal4-NCOR/VP16-NR2E3 two-hybrid, luciferase; 0.35% of 360,000 active; AID 602229;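 active = inhibition above the mean of all tested compounds plus 3 SD, cut at about 70% in these data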;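 note: higher means lower luciferase signal from less NR2E3 corepressor binding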
Target sequence (Q9Y5X4 whole entry, looked up, the tested form may be a part): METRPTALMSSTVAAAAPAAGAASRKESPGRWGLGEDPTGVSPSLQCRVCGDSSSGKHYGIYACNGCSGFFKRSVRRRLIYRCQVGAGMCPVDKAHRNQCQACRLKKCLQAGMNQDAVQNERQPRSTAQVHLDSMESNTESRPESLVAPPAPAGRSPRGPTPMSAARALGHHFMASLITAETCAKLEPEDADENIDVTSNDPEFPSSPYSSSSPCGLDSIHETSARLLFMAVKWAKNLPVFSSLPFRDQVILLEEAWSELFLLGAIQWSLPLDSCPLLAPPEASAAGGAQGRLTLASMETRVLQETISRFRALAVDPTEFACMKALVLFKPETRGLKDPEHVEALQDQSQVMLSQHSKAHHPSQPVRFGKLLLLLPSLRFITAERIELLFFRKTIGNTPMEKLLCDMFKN
697 NFkB inh – lowers PMA/ionomycin-induced NF-kB signal in 697 B cells. 697 B-cell NF-kB luciferase reporter, 16 h. inhibition, % at 4 µM. 0.33% of 330,000 active. AID 435022; in the data active = inhibition above about 35%
miR122 inh – inhibitors of miR-122 in Huh7 cells | activation (reporter increase), % at 12.5 µM | AID 602342 | Huh7 miR-122 Renilla luciferase sensor, 48 h; neutral wells = 0, positive control = 100 | 0.3% of 340,000 active;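 active = mean replicate activation score at least 90 and every replicate individually at or above 90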;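 note: higher luciferase means less miR-122 activity so hits act as miR-122 inhibitors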
NR2E3 ag-2 – NR2E3 (human) agonism. Q9Y5X4. GST-NR2E3/biotin-RetCOR TR-FRET, 1536-well. inhibition of corepressor binding, % at 4.78 µM. 0.12% of 320,000 active. AID 2300;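 active = percent inhibition above the cutoff of mean plus 3 SD of all tested compounds, set per screening campaign, cut at about 20% in these data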
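Material: NR2E3–RetCOR corepressor complex | Quantity: 1.35 nM GST-tagged NR2E3 final | Schedule: 5 h at 4 °C | Replication: Singlicate compound wells | Reagent: RetCOR corepressor, biotinylated, 7 nM | Controls: Biotin wells as high control, 0.6% DMSO wells as low control | Signal: TR-FRET, Eu(K)-anti-GST donor, streptavidin-D2 acceptor, ex 340, em 617/671 nm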
FGF22 binding – shifts melting point of recombinant human FGF22; Q9HCT0; recombinant FGF22 thermal shift, SYPRO orange fluorescence; percent of sucrose octasulfate shift, DMSO zero; 1.5% of 340,000 active; activity (Tm shift, normalised), % at 9.99 µM;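 active = mean Tm shift, scaled 0 neutral to 100 positive control, at about 1.3% or above, every replicate too, limit read from the data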
Target sequence (Q9HCT0 whole entry, looked up): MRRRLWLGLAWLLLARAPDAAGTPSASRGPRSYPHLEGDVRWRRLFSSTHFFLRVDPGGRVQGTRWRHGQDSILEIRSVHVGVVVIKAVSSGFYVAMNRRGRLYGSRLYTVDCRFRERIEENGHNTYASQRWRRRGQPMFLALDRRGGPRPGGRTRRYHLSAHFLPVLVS
Jurkat NFkB inh – inhibitors of the PMA/ionomycin-induced NF-kB reporter in Jurkat cells; PMA/ionomycin-induced NF-kB luciferase reporter, luminescence; inhibition, % at 4 µM; 0.53% of 330,000 active; AID 435003; in the data active = inhibition above about 50%
Jurkat NFkB conf – inhibitors of the PMA/ionomycin-induced NF-kB reporter in Jurkat cells, retest. shares compounds with Jurkat NFkB inh. Jurkat NF-kB luciferase, 16 h. inhibition, % at 4 µM. 27% of 2,700 active. AID 435020;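 active = inhibition reaching about 45% at 4 µM in either replicate, limit read from the data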
Each line names hits and unclear results; the compound was inactive in the other large screens (follow-up assays come after a bar, where shown). Most compounds without a hit are left out; they make up all but 2.2% or so of the library.

Cn1c(SCC(=O)N2CCCC2)nc2ccccc21	none (no result: miR122 inh)
COc1ccccc1C(=O)Nc1ccc2c(c1)C(=O)N(C)C[C@@H](OC)[C@H](C)CN(C(C)=O)[C@H](C)CO2	none (no result: NR2E3 ag-1, 697 NFkB inh, NR2E3 ag-2, Jurkat NFkB inh)
COC(=O)C(CC(C)C)N(Cc1cc(OC)cc(OC)c1)S(=O)(=O)c1ccccc1Br (stereo not given)	none (no result: miR122 inh, NR2E3 ag-2, Jurkat NFkB inh)
O=S1(=O)Nc2c(ccc3cccnc23)-c2ccccc21	NR2E3 ag-1 102.1, Jurkat NFkB inh 69.1 (no result: FGF22 binding) | Jurkat NFkB conf 53.9
COc1ccc2c3c(n(C)c2c1)[C@@H](CO)N(C(=O)CC1CC1)CC31CN(C(=O)C2CC2)C1	none (no result: NR2E3 ag-1, 697 NFkB inh, miR122 inh, NR2E3 ag-2, Jurkat NFkB inh)
COc1ccc(C(=O)NCc2cc(C)nc3ccccc23)cc1OC	none
COc1ccccc1C(=O)N1CCN(c2cccc(C(F)(F)F)c2)CC1	Jurkat NFkB inh 66 (no result: FGF22 binding) | Jurkat NFkB conf inactive
CN1C(=O)c2cc(NC(=O)c3ccc(F)c(F)c3)ccc2OC[C@@H]2O[C@H](CC(=O)N[C@@H]3CCN(Cc4ccccc4)C3)CC[C@H]21	none (no result: NR2E3 ag-1, 697 NFkB inh, miR122 inh, NR2E3 ag-2, Jurkat NFkB inh)
COc1ccc(OC)c(C2CC(=O)c3c([nH]c(C(=O)OC(C)C)c3C)C2)c1 (stereo not given)	Jurkat NFkB inh 60 | Jurkat NFkB conf 58
COc1cc(C(=O)NC2CCCc3ccccc32)cc(OC)c1C (stereo not given)	none
CCC(=O)N(C)C[C@@H]1[C@@H](c2ccc(-c3cccnc3)cc2)[C@H](CO)N1C(C)=O	none (no result: NR2E3 ag-1, 697 NFkB inh, NR2E3 ag-2, Jurkat NFkB inh)
CC1C/C(=C/c2ccncc2)C(=O)/C(=C/c2ccncc2)C1 (stereo not given)	Jurkat NFkB inh 96 | Jurkat NFkB conf inactive
O=C(c1cc(COc2c(F)cccc2F)on1)N1CCC(c2ccccc2Cl)C1 (stereo not given)	none
CCOC(=O)N1CCC(NC(=O)c2ccc3c(c2)N=C(C)c2c(C)ccc(C)c2S3)CC1	Jurkat NFkB inh 65 | Jurkat NFkB conf 56
CCc1[nH]nc2c1C(c1ccsc1)C(C#N)=C(N)O2 (stereo not given)	none (no result: FGF22 binding)
CCC(=O)Nc1ccc(-c2ccc(NC(=O)CC)c(OC)c2)cc1OC	none (no result: miR122 inh)
COc1ccc(CN(C)C[C@H]2Oc3ccc(NC(=O)NC4CCCCC4)cc3CC(=O)N([C@H](C)CO)C[C@H]2C)cc1	none (no result: NR2E3 ag-1, 697 NFkB inh, NR2E3 ag-2, Jurkat NFkB inh)
CCN1C=CC(=C2C(=O)c3ccccc3C2=O)C=C1	Jurkat NFkB inh 54 (no result: FGF22 binding) | Jurkat NFkB conf 45
CSc1ccc(CN(C)C(=O)c2ccc(S(=O)(=O)Nc3c(C)n(C)n(-c4ccccc4)c3=O)cc2)cc1	none (no result: 697 NFkB inh, miR122 inh, NR2E3 ag-2, Jurkat NFkB inh)
COc1ccc(C(=O)NC2CCCc3ccccc32)cc1[N+](=O)[O-] (stereo not given)	Jurkat NFkB inh 54 (no result: miR122 inh) | Jurkat NFkB conf inactive
O=C(NC1CCC1)[C@H]1[C@H](CO)[C@H]2Cn3c(ccc(-c4ccncc4)c3=O)[C@@H]1N2CC1CC1	none (no result: NR2E3 ag-1, 697 NFkB inh, NR2E3 ag-2, Jurkat NFkB inh)
CCCCCn1c(=O)[nH]c2cc(C(=O)O)ccc2c1=O	none (no result: FGF22 binding)
O=C(/C=C/c1cnc2ccccc2n1)NC12CC3CC(CC(C3)C1)C2	none (no result: FGF22 binding) | Jurkat NFkB conf inactive
CCCOCCOC(=O)c1[nH]c2c(c1C)C(=O)CC(c1cc(OC)ccc1OC)C2 (stereo not given)	Jurkat NFkB inh 72 | Jurkat NFkB conf inactive
COC(=O)C1Cc2c([nH]c3ccccc23)CN1 (stereo not given)	Jurkat NFkB inh 53 (no result: FGF22 binding) | Jurkat NFkB conf inactive
Cc1cc2c(cc1C)C(c1cc(Br)ccc1F)CC(=O)N2 (stereo not given)	Jurkat NFkB inh 57.1 (no result: miR122 inh) | Jurkat NFkB conf inactive
COc1ccc(S(=O)(=O)N(C)C[C@@H]2Oc3c(NC(=O)Nc4c(C)noc4C)cccc3C(=O)N([C@@H](C)CO)C[C@@H]2C)cc1	none (no result: NR2E3 ag-1, 697 NFkB inh, NR2E3 ag-2, FGF22 binding, Jurkat NFkB inh)
O=C(C[C@H]1CC[C@@H](NC(=O)C2CCOCC2)[C@@H](CO)O1)Nc1ccc(-c2ccccc2)cc1	none (no result: NR2E3 ag-1, 697 NFkB inh, miR122 inh, NR2E3 ag-2, Jurkat NFkB inh)
Cc1ccc(NS(=O)(=O)c2ccc(C(=O)NC3CCN(Cc4ccccc4)CC3)cc2)cc1	Jurkat NFkB inh 57.1 (no result: NR2E3 ag-2) | Jurkat NFkB conf 58.8
COc1ccc2nc(SCC(=O)NC3CCCC3)c(C)cc2c1	Jurkat NFkB inh 50 | Jurkat NFkB conf inactive
COC(=O)c1ccc(COc2cc(O)c3c(c2)OC(C)(C)CC3=O)cc1	none (no result: FGF22 binding)
